HIF activator: HIF pathway transcriptional activation; U2OS HRE-luciferase reporter, luminescence; normalized: DMSO 0%, desferrioxamine 100%; activation, % at 7.5 µM (by protocol); 300,000 compounds, 0.32% hits;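 active = mean activation of at least 10% of the iron chelator positive control signal, with at least half of replicates also reaching 10%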
FID counter: fluorescent intercalator displacement, NS3 helicase counter-screen. DNA fluorescent intercalator displacement, fluorescence. AID 1845. inhibition, % at 7.9 µM. 290,000 compounds, 0.17% hits; in the data active = inhibition above about 37%;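 note: higher means more ethidium bromide displaced from hairpin DNA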
PP1 inh: PP1-alpha (human) inhibition in PP5 counter-screen; P62136; purified PP1alpha, OMFP fluorescence; inhibition, % at 6.7 µM; 320,000 compounds, 0.9% hits; AID 2235;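 active = inhibition above the mean inhibition of all tested compounds plus 3 SD, computed separately for each screening campaign, cut at about 15% in these data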
Target sequence (P62136 whole entry, looked up): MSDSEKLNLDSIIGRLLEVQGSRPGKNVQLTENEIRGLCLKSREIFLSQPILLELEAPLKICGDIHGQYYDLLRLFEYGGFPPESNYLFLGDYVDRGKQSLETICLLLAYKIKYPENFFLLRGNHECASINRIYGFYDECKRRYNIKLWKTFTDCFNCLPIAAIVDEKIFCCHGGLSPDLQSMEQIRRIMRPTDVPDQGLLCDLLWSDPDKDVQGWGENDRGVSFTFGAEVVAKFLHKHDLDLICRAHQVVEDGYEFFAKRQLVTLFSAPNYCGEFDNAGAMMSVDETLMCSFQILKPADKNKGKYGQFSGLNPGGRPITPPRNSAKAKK
PP5 inh: blocks human protein phosphatase 5 activity. purified PP5c, OMFP substrate fluorescence. inhibition, % at 6.7 µM. 320,000 compounds, 0.18% hits;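 active = inhibition above the campaign's mean inhibition across all tested compounds plus 3 SD, cut at about 9.5% in these data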
HCV NS3 hel inh: blocks Hepatitis C virus NS3 helicase unwinding; 290,000 compounds, 0.56% hits; NS3 helicase DNA unwinding, Cy5 molecular beacon fluorescence; AID 1800; inhibition, % at 10.9 µM;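 active = inhibition above the mean of all tested compounds plus 3 SD, set per campaign, cut at about 35% in these data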
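System: HCV NS3 helicase fragment; control set: DMSO and thioflavine S; technique: Cy5 fluorescence at 0 and 60 min, beacon hairpin quenching; reagent: beacon DNA duplex substrate plus ATP; replicates: singlicate; schedule: 1 h reaction at 25 °C, ATP-initiated; medium: MOPS buffer pH 6.5 with MgCl2, DTT, Tween20, BSA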
PP1 confirm: human PP1 phosphatase inhibition, confirmation; shares compounds with PP1 inh; purified PP1alpha, OMFP substrate fluorescence; inhibition, % at 6.7 µM; 1,900 compounds, 52% hits; AID 2358;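 active = mean PP1 inhibition above a set limit taken from the earlier primary screen, cut at about 15% in these data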
PP5 inh counter: PP5 phosphatase inhibition, counter-screen for PP1 inhibitors; shares compounds with PP1 inh; purified PP5c, OMFP fluorescence; inhibition, % at 6.7 µM; 1,900 compounds, 4% hits; AID 2360;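 active = mean PP5 inhibition over triplicate wells above about 9.5% taken from the earlier PP1 screen, limit read from the data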
Large screens that a line does not name were inactive (follow-up assays come after a bar, where shown). Sampled rows, rich in hits. Any-hit rate of the full collection: about 1.9%.

Nc1nc(CCOc2ccc(F)cc2)cs1	none (no result: PP1 inh, PP5 inh)
O=C(CCS(=O)(=O)c1ccc(Cl)cc1)NCCc1c[nH]c2ccccc12	none
CCC(=O)N1CCN(c2ccccc2NC(=O)c2ccc(-c3cccc([N+](=O)[O-])c3)o2)CC1	PP1 inh 19 | PP1 confirm 17 | PP5 inh counter inactive
CCc1cc2c(=O)[nH]c(N3CCCC3)nc2s1	none
COc1cnc(-c2ccccc2)nc1Oc1ccc(C(C)(C)C)cc1	none
CCCC(=O)N(c1ccc(C(=O)O)cc1)c1nc(-c2ccccc2)c(C)s1	none
COc1cc(/C=C2\SC(=S)NC2=O)ccc1OS(=O)(=O)c1ccccc1	PP1 inh 19 | PP1 confirm 21 | PP5 inh counter inactive
CCC1=NNc2cccc3c(OC)ccc1c23	PP1 inh 32.8 | PP1 confirm inactive | PP5 inh counter inactive
c1ccc2c(-c3cn4ccccc4n3)c[nH]c2c1	none
COc1ccc(C(C)=O)c2c(O)cccc12	none
CC(C)CCNC(=O)CCc1nnc2n(CCCOC(C)C)c(=O)c3ccccc3n12	none
Cc1c(CCC(=O)O)c(=O)oc2cc(OCc3ccccc3F)ccc12	none
CSCCC(NC(=O)COc1ccccc1)C(=O)OCC(=O)c1ccccc1 (stereo not given)	PP1 inh 60 (no result: FID counter, HCV NS3 hel inh) | PP1 confirm inactive | PP5 inh counter inactive
CCCC(=O)NC(c1cccs1)c1cc([N+](=O)[O-])c2cccnc2c1O (stereo not given)	PP1 inh 18 | PP1 confirm 16 | PP5 inh counter inactive
COc1ccc(/C=C/C(=O)NC(=S)Nc2cc([N+](=O)[O-])ccc2O)cc1OC	PP1 inh 43 | PP1 confirm 39 | PP5 inh counter inactive
O=c1cc(-c2ccccc2Cl)oc2c(NS(=O)(=O)c3ccccc3OC(F)(F)F)ccc(O)c12	PP1 inh 24 (no result: FID counter, HCV NS3 hel inh) | PP1 confirm inactive | PP5 inh counter inactive
Cc1c(C(=O)N2CCC3(CC2)CC(=O)c2ccccc2O3)cccc1[N+](=O)[O-]	none (no result: FID counter, HCV NS3 hel inh)
COc1cc2c(cc1OC)C(c1ccc(Br)cc1)NC(=O)C2 (stereo not given)	none (no result: PP1 inh, PP5 inh)
O=C(Nc1nnc(-c2ccc(Cl)cc2)o1)Nc1ccccc1Cl	none
COc1ccccc1OCc1nnc(SCC(=O)Nc2ccc(N3CCOCC3)cc2)n1C	none
CC1(C)CCN2CCC(C)(C)c3c(O)ccc1c32	PP1 inh 18 | PP1 confirm inactive | PP5 inh counter inactive
CC1=NN(c2nc(-c3ccccc3)cs2)C(=O)C1	PP1 inh 20.4 | PP1 confirm inactive | PP5 inh counter 10.1
COc1ccc(C(NC(=O)c2cccnc2)c2cc(Cl)c3cccnc3c2O)cc1OC (stereo not given)	HIF activator 12, PP1 inh 34 | PP1 confirm 22 | PP5 inh counter inactive
O=C1CC(=C2c3ccccc3-c3ccccc32)C(=O)N1CCCCN1CCN(c2ccccc2)CC1	PP1 inh 25.7 | PP1 confirm 27.8 | PP5 inh counter inactive
Cc1cc(C)nc(SCc2ccc(C(=O)N/N=C/c3cccc(O)c3O)cc2)n1	PP1 inh 25 | PP1 confirm 28 | PP5 inh counter inactive
Cc1ccc(-n2c(O)c(/C=N/NC(=O)C3COc4ccccc4O3)c3ccccc3c2=O)cc1 (stereo not given)	PP1 inh 19 | PP1 confirm 27 | PP5 inh counter inactive
Cc1cc(N)ccc1N1CCCC1	PP1 inh 20.8 | PP1 confirm inactive | PP5 inh counter inactive
COc1ccc(OCC(=O)Nc2cccc(C(=O)Nc3ccccc3C(=O)O)c2)cc1	none
CCN(CC)C(=O)CNC(=O)Cc1ccc(Cl)cc1	none
COC/C=C/C1=CC2=CC(=O)C(C)(OC(=O)c3cnc4ccccc4n3)C(=O)C2=CN1CC1CC1 (stereo not given)	none (no result: FID counter, HCV NS3 hel inh)
O=C(O)C(Cc1ccccc1)N1C(=O)/C(=C/c2cccc3ccccc23)SC1=S (stereo not given)	PP1 inh 20 (no result: HIF activator) | PP1 confirm 32 | PP5 inh counter inactive
O=C(NCC1CCCCC1)c1cccc(Br)c1	none
CSc1nc(C(=O)N2CCCC(C(=O)c3ccc(Cl)cc3)C2)cs1 (stereo not given)	none
Cc1ccc(C(=O)C2=C(O)C(=O)N(c3ncccn3)C2c2ccc(Cl)cc2)o1 (stereo not given)	none
COc1cccc(CNC(=O)c2ccccc2SCC(=O)N2CCCC2)c1	PP1 inh 26 (no result: FID counter, HCV NS3 hel inh) | PP1 confirm inactive | PP5 inh counter inactive
O=C(COC(=O)c1ncc(Cl)c(Cl)c1Cl)NC(=O)c1ccccc1	none (no result: FID counter, HCV NS3 hel inh)
CCN1CCN(Cc2ccc(NC(=O)c3cc(NC(=O)C4=NN(c5ccccc5)C(=O)C4)cc(OC)c3)cc2C(F)(F)F)CC1	PP1 inh 18 (no result: FID counter, HCV NS3 hel inh) | PP1 confirm inactive | PP5 inh counter inactive
Cc1ccc(CNC(=O)CNC(=O)[C@@H]2Cc3ccccc3CN2)cc1	none
COc1ccc(C2C(C(=O)c3ccc(C)o3)=C(O)C(=O)N2c2cc(C)on2)cc1OC (stereo not given)	none
CCN1CCN(Cc2ccc(NC(=O)c3ccc(C)c(NC(=O)C4=NN(c5ccccc5)C(=O)C4)c3)cc2C(F)(F)F)CC1	PP1 inh 18 (no result: FID counter, HCV NS3 hel inh) | PP1 confirm inactive | PP5 inh counter inactive
CCC1CCCCN1S(=O)(=O)c1ccc(C(=O)Nc2nnc(-c3ccccc3Cl)o2)cc1 (stereo not given)	none
Cc1noc(C)c1COc1ccc(C(=O)N2CCN(c3ccccn3)CC2)cc1	none (no result: FID counter, HCV NS3 hel inh)
CCC1=NN(C(=O)c2ccc(Cl)cc2)C(O)(c2ccccc2)C1 (stereo not given)	none
N=C1C(c2nc3ccccc3s2)=C(O)CN1NC(=O)c1c[nH]c2ccccc12	none
COc1cnc(-c2ccccn2)nc1Sc1cccc(Cl)c1	PP1 inh 32.6 | PP1 confirm 50.3 | PP5 inh counter inactive
Cc1c(NC(=O)c2cccnc2C(=O)O)cccc1C(=O)O	PP1 inh 25 | PP1 confirm inactive | PP5 inh counter inactive
CCC1CCCCN1S(=O)(=O)c1ccc(C(=O)Nc2nnc(C3CC3)o2)cc1 (stereo not given)	PP1 inh 23 | PP1 confirm 26 | PP5 inh counter inactive
C#CCn1c(=NC(=O)c2sc3ccccc3c2Cl)sc2cc(S(N)(=O)=O)ccc21	PP1 inh 27.7 | PP1 confirm 33.9 | PP5 inh counter inactive
CCc1ccc(N=C2NC(=O)/C(=C/c3ccc(OCC(=O)O)cc3)S2)cc1	PP1 inh 39.2 | PP1 confirm inactive | PP5 inh counter inactive
CCc1ccccc1NC(=O)CCS(=O)(=O)c1ccc(OC)cc1	PP1 inh 37.1 | PP1 confirm inactive | PP5 inh counter inactive
Cc1nnc(NC(=O)C2CCCC2)s1	none
Cc1cccc(N=Nc2ccc(O)c3ncccc23)c1	PP1 inh 29 | PP1 confirm 29 | PP5 inh counter inactive
CSc1nc(-c2cccs2)c(C#N)c(=O)[nH]1	none

Bioassay records: PubChem BioAssay, several laboratories
